Data from ChEMBL document CHEMBL1122273, “5-sulfamoylorthanilic acids, a sulfonamide series with salidiuretic activity” (J Med Chem, 1983).
Calls of active or inactive are those of the source. No cut-off for these calls is given here.

Key:
[1] = species: Rattus norvegicus; experiment: Saluretic activity in the rat measured as concentration of chloride in urine; assay type: functional
Outline: (§1)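 Rats deprived of food 24 h, water ad libitum, dosed 50 mg/kg by stomach tube as suspension in 2% starch, no extra water load. Groups of three in diuresis funnels; urine over first 5 h collected. Na⁺ and K⁺ by flame photometry, Cl⁻ argentometrically; expressed as mequiv/kg.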

[2] = test system: Canis familiaris; experiment: Saluretic activity in the dog measured as concentration of Na+ in urinary excretion (2 animals/dose) at (dose 1.56 mg/Kg, po); assay type: functional, Canis lupus familiaris, Urine
Outline: (§2)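 Male beagles trained to rest on a table and to accept stomach tube and catheter. Food withdrawn 24 h before, tap water ad libitum. Bladder emptied by catheter, then 20 mL/kg tap water by stomach tube. Catheterized hourly up to 8 h with 4 mL/kg water orally each time; first 2 h urine served as control. Oral dosing after second catheterization. Pooled 1–6 h urine; Na⁺/K⁺ by flame photometry, Cl⁻ argentometrically.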

[3] = test system: Canis familiaris; experiment: Salidiuretic activity on the basis of the 1.56 mg/Kg po dog assay; Compound was highly active; assay type: functional, organism-based; conditions: Canis lupus familiaris; Urine
[4] = species: Rattus norvegicus; experiment: Diuretic activity in the rats, determined by a modified Lipschitz test; assay type: functional, Urine
Outline: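 Modified Lipschitz test: rats deprived of water 24 h, grouped in threes of similar weight in diuresis funnels. Oral dose of 50 mg/kg, suspended in 2% starch solution, by stomach tube.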

[5] = test system: Canis familiaris; experiment: Diuretic activity in the dog (2 animals/dose) at (dose 1.56 mg/Kg), when administered perorally; assay type: functional, Canis lupus familiaris, Urine
Outline: (§3)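 Trained male beagles, fasted 24 h with tap water ad libitum. Bladder emptied by catheter, then 20 mL/kg tap water by stomach tube, with 4 mL/kg water at each hourly catheterization up to 8 h. The first 2 h of urine served as control. Oral dosing came after the second catheterization, and 1–6 h urine was pooled. Na⁺ and K⁺ were measured by flame photometry, Cl⁻ argentometrically, in mequiv/kg.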

[6] = species: Rattus norvegicus; experiment: Saluretic activity in the rat measured as concentration of Na+ in urine; assay type: functional; outline: as §1
[7] = species: Rattus norvegicus; experiment: Saluretic activity in the rat measured as concentration of K+ in urine; assay type: functional; outline: as §1
[8] = It is the ratio, measured as saluretic activity in the dog as concentration of Cl- in urinary excretion (dose 1.56 mg/Kg, po) to that of (Na+)+(K+); assay type: functional, Urine; outline: as §3
[9] = test system: Canis familiaris; experiment: Saluretic activity in the dog measured as concentration of Cl - in urinary excretion (2 animals/dose) at (dose 1.56 mg/Kg, po); assay type: functional, Canis lupus familiaris, Urine
Outline: (§4)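 Male beagles trained to the procedures, food withdrawn 24 h before, tap water ad libitum. Bladder emptied by catheter, then 20 mL/kg tap water by stomach tube, plus 4 mL/kg orally at each hourly catheterization up to 8 h. The first 2 h of urine served as control. Compound given orally after the second catheterization. Urine from 1–6 h post-dose pooled; Na⁺ and K⁺ by flame photometry, Cl⁻ argentometrically, in mequiv/kg.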

[10] = test system: Rattus norvegicus; experiment: Salidiuretic activity on the basis of the 50 mg/kg po rat assay; Compound was active; conditions: Urine
[11] = test system: Canis familiaris; experiment: Saluretic activity in the dog measured as concentration of K+ in urinary excretion (2 animals/dose) at (dose 1.56 mg/Kg, po); assay type: functional, Canis lupus familiaris, Urine; outline: as §2
[12] = It is the ratio, measured as saluretic activity in the dog as concentration of Na+ in urinary excretion (dose 1.56 mg/Kg, po) to that of K; assay type: functional, Urine; outline: as §3
[13] = test system: Canis familiaris; experiment: Saluretic activity in the dog measured as concentration of Cl - in urinary excretion (2 animals/dose) at (dose 0.1 mg/Kg, po); assay type: functional, Canis lupus familiaris, Urine; outline: as §4
[14] = test system: Rattus norvegicus; experiment: Salidiuretic activity on the basis of the 50 mg/kg po rat assay; compound was highly active; assay type: functional, organism-based; parameters: dose 50 mg/kg; conditions: Urine
[15] = test system: Canis familiaris; experiment: Diuretic activity in the dog (2 animals/dose) at (dose 0.1 mg/Kg), when administered perorally; assay type: functional, Canis lupus familiaris, Urine; outline: as §3
[16] = test system: Canis familiaris; experiment: Salidiuretic activity on the basis of the 1.56 mg/Kg po dog assay; compound was highly active; assay type: functional, organism-based; conditions: Canis lupus familiaris; Urine
[17] = test system: Canis familiaris; experiment: Saluretic activity in the dog measured as concentration of Na+ in urinary excretion (2 animals/dose) at (dose 0.1 mg/Kg, po); assay type: functional, Canis lupus familiaris, Urine; outline: as §2
[18] = It is the ratio, measured as saluretic activity in the dog as concentration of Na+ in urinary excretion (dose 0.1 mg/Kg, po) to that of K; assay type: functional, Urine; outline: as §3
[19] = test system: Canis familiaris; experiment: Saluretic activity in the dog measured as concentration of K+ in urinary excretion (2 animals/dose) at (dose 0.1 mg/Kg, po); assay type: functional, Canis lupus familiaris, Urine; outline: as §4
[20] = It is the ratio, measured as saluretic activity in the dog as concentration of Cl- in urinary excretion (dose 0.1 mg/Kg, po) to that of (Na+)+(K+); assay type: functional, Urine; outline: as §3
[21] = test system: Canis familiaris; experiment: Salidiuretic activity on the basis of the 1.56 mg/Kg perorally in dog assay; compound is found to be highly active.; assay type: functional, organism-based; conditions: Canis lupus familiaris; Urine
[22] = test system: Rattus norvegicus; experiment: Salidiuretic activity on the basis of the 50 mg/kg perorally in rat assay; compound is found to be highly active.; conditions: Urine
[23] = test system: Canis familiaris; experiment: Sailuric activity in the dog measured as concentration of Cl - in urinary excretion (2 animals/dose) at (dose 1.56 mg/Kg, po); assay type: functional, Canis lupus familiaris, Urine; outline: as §4
[24] = test system: Canis familiaris; experiment: Saluretic activity in the dog measured as concentration of Na+ in urinary excretion (2 animals/dose) at (dose 1.56 mg/Kg, perorally); assay type: functional, Canis lupus familiaris, Urine; outline: as §2
[25] = test system: Canis familiaris; experiment: Sailuric activity in the dog measured as concentration of K+ in urinary excretion (2 animals/dose) at (dose 1.56 mg/Kg, po); assay type: functional, Canis lupus familiaris, Urine; outline: as §4
[26] = It is the ratio, measured as saluretic activity in the dog as concentration of Cl- in urinary excretion (dose 1.56 mg/Kg, perorally) to that of (Na+)+(K+); assay type: functional, Urine; outline: as §3
[27] = test system: Canis familiaris; experiment: Salidiuretic activity on the basis of the 1.56 mg/Kg po dog assay; compound is found to be active; assay type: functional, organism-based; conditions: Canis lupus familiaris; Urine
[28] = test system: Rattus norvegicus; experiment: Salidiuretic activity on the basis of the 50 mg/kg po rat assay; Compound is found to be modetately active; assay type: functional, organism-based; parameters: dose 50 mg/kg; conditions: Urine
[29] = It is the ratio, measured as saluretic activity in the dog as concentration of Na+ in urinary excretion (dose 1.56 mg/Kg, perorally) to that of K; assay type: functional, Urine; outline: as §3

Compound | Saluretic activity [1] [m equiv 5hr-1 kg-1] | Saluretic activity [2] [m equiv 6hr-1 kg-1] | Diuretic activity [4] [mL/kg] | Diuretic activity [5] [ml kg-1 6hr-1] | Saluretic activity [6] [m equiv 5hr-1 kg-1] | Saluretic activity [7] [m equiv 5hr-1 kg-1] | Ratio [8] | Saldiuretic activity [9] [m equiv 6hr-1 kg-1] | Ratio [12] | also measured
CN(c1ccccc1)c1cc(NCc2cccs2)c(S(=O)(=O)[O-])cc1S(N)(=O)=O.[Na+] | 2 | 5.86 | 1.8 | 70.6 | 1.8 | 0.7 | 0.95 | 7.03 | 4.3 | Saldiuretic activity [3]: Active; Saldiuretic activity [10]: Active; Saldiuretic activity [11]: 1.37 mequiv kg-1 6hr-1
NS(=O)(=O)c1cc(S(=O)(=O)[O-])c(NCc2cccs2)cc1S(=O)(=O)C1CCCCC1.[Na+] | 8.7 | 5.4 | 4 | 66.7 | 7.3 | 2.2 | 1 | 6.39 | 5.1 | Saldiuretic activity [13]: 3.54 m equiv 6hr-1 kg-1; Saldiuretic activity [14]: Active; Diuretic activity [15]: 47.4 ml kg-1 6hr-1; Saldiuretic activity [16]: Active; Saluretic activity [17]: 3.18 m equiv 6hr-1 kg-1; Ratio [18]: 7.7; Saldiuretic activity [19]: 0.41 m equiv 6hr-1 kg-1; Ratio [20]: 1; Saluretic activity [11]: 1.05 m equiv 6hr-1 kg-1
NCc1ccco1.NS(=O)(=O)c1cc(S(=O)(=O)O)c(NCc2ccco2)cc1Cl | – | – | – | – | – | – | – | – | – | Saldiuretic activity [21]: Active; Saldiuretic activity [22]: Active
NCc1ccccc1.NS(=O)(=O)c1cc(S(=O)(=O)O)c(NCc2ccccc2)cc1Cl | 1.2 | – | 1.4 | 40.4 | 1.4 | 1.4 | – | – | – | Saldiuretic activity [23]: 2.07 m equiv 6hr-1 kg-1; Saluretic activity [24]: 1.65 m equiv 6hr-1 kg-1; Saluretic activity [25]: 0.35 m equiv 6hr-1 kg-1; Ratio [26]: 1.05; Saldiuretic activity [27]: Active; Saldiuretic activity [28]: Weak activity; Ratio [29]: 4.7
